For orientation: AC50 means the concentration at which the activity in the assay is half-maximal. The term CC50 denotes the concentration giving 50% cytotoxicity. A high value points to lower toxicity to the cells. Usually IC50 stands for the midpoint of a concentration-inhibition curve. A high value points to weaker potency in that assay.

The results in this text go back to ChEMBL document CHEMBL1147740, “Synthesis and biological activity of isoxazolidinyl polycyclic aromatic hydrocarbons: potential DNA intercalators” (J Med Chem, 2006).

Structures are written as SMILES. Values after ≈ are worked out from the molar mass of the structure shown.

The subject of experiment [1] is MOLT-3. Nature of the experiment: Cytotoxicity against MOLT3 Leukemia cells after 24 hrs of treatment. The class given is functional, cell-based. The conditions noted are these: Homo sapiens, MOLT-3, 24 h. The method, boiled down:
(§1)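 Trypan blue exclusion; cells exposed under optimal culture conditions to new compounds at 10 to 500 µM (actinomycin D 1 to 200 µM) or control medium for the stated time. CC50 is the concentration causing 50% toxicity by trypan blue.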

The subject of another experiment is U-937. As to the kind of experiment: Cytotoxicity against U937 Lymphoma cells by MTS assay. The class given is functional, cell-based, Homo sapiens. The conditions noted are these: Homo sapiens, U-937. In a few lines: (§2)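 MTS tetrazolium reduction assay; cells grown under optimal culture conditions for 20 h with compound at 10 to 500 µM or without it; MTS reagent then added for 1 h at 37 °C, humidified 5% CO2; absorbance read at 490 nm. Triplicate. IC50 is the concentration giving 50% reduction of absorbance.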
In general terms: Tetrazolium assays rely on reduction of a dye to a coloured formazan, in cell work by metabolically active cells.

The subject of experiment [2] is Vero. As to the kind of experiment: Cytotoxicity against normal vero kidney cells by MTS assay. Format: functional, cell-based, Chlorocebus sabaeus. The conditions noted are these: Chlorocebus sabaeus, Vero. In a few lines:
as §2

In a further experiment the test system is THP-1. Nature of the experiment: Cytotoxicity against THP1 Leukemia cells by MTS assay. The class given is functional, cell-based, Homo sapiens. The following applies: Homo sapiens, THP-1. The method, boiled down: as §2
The test system of experiment [3] is MOLT-3. As to the kind of experiment: Cytotoxicity against MOLT3 Leukemia cells after 48 hrs of treatment. The class given is functional, cell-based. The following applies: Homo sapiens, MOLT-3, 48 h. The method, boiled down: as §1
In experiment [4] the test system is MOLT-3. Nature of the experiment: Cytotoxicity against MOLT3 Leukemia cells after 72 hrs of treatment. Format: functional, cell-based. The conditions noted are these: Homo sapiens, MOLT-3, 72 h. In a few lines: as §1
The test system of experiment [5] is MOLT-3. As to the kind of experiment: Cytotoxicity against MOLT3 Leukemia cells by MTS assay. The conditions noted are these: Homo sapiens, MOLT-3. Format: functional, cell-based, Homo sapiens. In a few lines:
as §2

Experiment [6] concerns Human alphaherpesvirus 1. As to the kind of experiment: Antiviral activity against herpes simplex virus 1 TK- KOS ACVr strain in HEL cells. Format: functional. The following applies: Human alphaherpesvirus 1, TK- KOS ACVr; read-out: MIC50. The method, boiled down: (§3)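 Minimum inhibitory concentration (µg/mL) needed to reduce virus-induced cytopathogenicity by 50%; HSV strains in HEL cells, Punta Toro virus in Vero cells.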

Another experiment has as its system Human alphaherpesvirus 2. Nature of the experiment: Antiviral activity against Herpes simplex virus 2 G strain in HEL cells. Format: functional. The conditions noted are these: Human alphaherpesvirus 2, G. The method, boiled down:
as §3

Experiment [7] relates to Human alphaherpesvirus 1. Nature of the experiment: Antiviral activity against Herpes simplex virus 1 KOS strain in HEL cells. The class given is functional, Human herpesvirus 1 strain KOS. The following applies: Human alphaherpesvirus 1, KOS. In a few lines:
as §3

Experiment [8] has as its system Vesicular stomatitis virus. Nature of the experiment: Antiviral activity against Vesicular stomatitis virus in HEL cells. Format: functional. The method, boiled down:
(§4)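 Virus infection of HEL cell cultures. The endpoint is the minimum inhibitory concentration (µg/mL) that reduces virus-induced cytopathogenicity by 50%.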

For a further experiment, the system named is HEL. As to the kind of experiment: Antiviral activity against HEL cells. Format: functional, Homo sapiens. The conditions noted are these: Homo sapiens, HEL; read-out: MCC. The method, boiled down: (§5)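 Cytotoxicity scored as the concentration giving a microscopically detectable alteration of normal cell morphology in HEL, HeLa or Vero cells.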
In a further experiment the test system is Vaccinia virus. As to the kind of experiment: Antiviral activity against Vaccinia virus in HEL cells. The class given is functional. The following applies: Orthopoxvirus vaccinia. In a few lines: as §4
The test system of another experiment is Human respirovirus 3. Nature of the experiment: Antiviral activity against Parainfluenza-3 virus in vero cells. The class given is functional. The method, boiled down:
(§6)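 Virus infection of Vero cell cultures. The endpoint is the minimum inhibitory concentration (µg/mL) that reduces virus-induced cytopathogenicity by 50%.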

The next experiment relates to Sindbis virus. Nature of the experiment: Antiviral activity against Sindbis virus in vero cells. The class given is functional. The method, boiled down:
as §6

Experiment [9] deals with Coxsackievirus B4. Nature of the experiment: Antiviral activity against Coxsackie virus B4 in HeLa cells. Format: functional. The following applies: Enterovirus B. In a few lines: (§7)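 Virus infection of HeLa cell cultures. The endpoint is the minimum inhibitory concentration (µg/mL) that reduces virus-induced cytopathogenicity by 50%.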
In a further experiment the test system is HeLa. Nature of the experiment: Antiviral activity against HeLa cells. Format: functional, Homo sapiens. The conditions noted are these: Homo sapiens, HeLa; read-out: MCC. The method, boiled down: as §5
Experiment [10] relates to Vero. As to the kind of experiment: Antiviral activity against vero cells. The class given is functional, Chlorocebus sabaeus. The conditions noted are these: Chlorocebus sabaeus, Vero; read-out: MCC. In a few lines:
as §5

Experiment [11] concerns Mammalian orthoreovirus 1. Nature of the experiment: Antiviral activity against Reovirus 1 in vero cells. The class given is functional. The method, boiled down: as §6
Experiment [12] relates to Coxsackievirus B4. Nature of the experiment: Antiviral activity against Coxsackie virus B4 in vero cells. Format: functional. The following applies: Enterovirus B. In a few lines: as §6
Experiment [13] relates to Vesicular stomatitis virus. Nature of the experiment: Antiviral activity against Vesicular stomatitis virus in HeLa cells. The class given is functional. In a few lines: as §7
The subject of another experiment is Punta Toro virus. As to the kind of experiment: Antiviral activity against Punta Toro virus in vero cells. Format: functional. The conditions noted are these: Punta Toro virus; read-out: MIC50. In a few lines:
as §3

Experiment [14] relates to Respiratory syncytial virus. Nature of the experiment: Antiviral activity against Respiratory syncytial virus in HeLa cells. The class given is functional. The following applies: human respiratory syncytial virus. In a few lines:
as §7

`CN1O[C@H](CO)C[C@@H]1c1ccc2ccc3cccc4ccc1c2c34` (racemic): the values for the AC50 in the experiment on MOLT-3 [1], in the experiment on MOLT-3 [3] and in the experiment on MOLT-3 [4] were 118 µM, 71 µM and 67 µM, respectively. Also, the results for the CC50 in the experiment on MOLT-3 [1], with MOLT-3 [3] and with MOLT-3 [4] were 278 µM, 168 µM and 133 µM, respectively. The IC50 with U-937 turned out to be 111 µM; with Vero [2], 159 µM; in the experiment with THP-1 it was 107 µM; with MOLT-3 [5], 112 µM.
Molecule `CN1O[C@@H](CO)C[C@@H]1c1c2ccccc2cc2ccccc12` (racemic) showed an IC50 in the experiment with MOLT-3 [5] greater than 500 µM.
As for `Nc1nc2c(ncn2COC(CO)CO)c(=O)[nH]1` [GANCICLOVIR], the MIC50 is 0.48 µg/mL (≈ 1.88 µM) in the experiment with Human alphaherpesvirus 1 [6]; 0.032 µg/mL (≈ 0.125 µM) against Human alphaherpesvirus 2; 0.096 µg/mL (≈ 0.376 µM) against Human alphaherpesvirus 1 [7]; greater than 100 µg/mL in experiment [8]; greater than 100 µg/mL against Vaccinia virus. In addition, in the experiment with HEL, the MCC is greater than 100 µg/mL.
In the experiment on MOLT-3 [5], `CN1O[C@H](CO)C[C@@H]1c1c2ccccc2cc2ccccc12` (relative stereo) gave an IC50 greater than 500 µM.
Still for that read-out and setting: the same measure for `OC[C@H]1C[C@H](c2c3ccccc3cc3ccccc23)N(Cc2ccccc2)O1` (racemic): greater than 500 µM.
Regarding `Nc1nc2c(ncn2COCCO)c(=O)[nH]1` [ACYCLOVIR], the MIC50 is 48 µg/mL (≈ 213 µM) in the experiment on Human alphaherpesvirus 1 [6]; 0.384 µg/mL (≈ 1.71 µM) against Human alphaherpesvirus 2; 0.384 µg/mL (≈ 1.71 µM) with Human alphaherpesvirus 1 [7]; greater than 400 µg/mL in experiment [8]; greater than 400 µg/mL with Vaccinia virus. Further, in the experiment with HEL, the MCC was greater than 400 µg/mL.
Take `Nc1ncnc2c1ncn2C[C@H](O)CO` [(S)-DHPA]: the MIC50 in the experiment on Human respirovirus 3 was 400 µg/mL (≈ 1910 µM); in the experiment with Sindbis virus, greater than 400 µg/mL; in the experiment on Coxsackievirus B4 [9], greater than 400 µg/mL; in experiment [11] it was 240 µg/mL (≈ 1150 µM); in the experiment with Coxsackievirus B4 [12] it was greater than 400 µg/mL; in experiment [13], greater than 400 µg/mL. The MIC50 (with Punta Toro virus; in experiment [14]) was greater than 400 µg/mL each time. Besides, the MCC in the experiment with HeLa and in the experiment on Vero [10] was greater than 400 µg/mL in each case.
As for `O=c1[nH]c(=O)n([C@H]2C[C@H](O)[C@@H](CO)O2)cc1/C=C/Br` [BRIVUDINE], the MIC50 against Human respirovirus 3 is greater than 400 µg/mL; in the experiment on Sindbis virus, greater than 400 µg/mL; in the experiment with Human alphaherpesvirus 1 [6] it was greater than 400 µg/mL; against Coxsackievirus B4 [9] it was greater than 400 µg/mL; in the experiment on Human alphaherpesvirus 2, 240 µg/mL (≈ 720 µM); in the experiment with Human alphaherpesvirus 1 [7], 0.128 µg/mL (≈ 0.384 µM). The MIC50 in experiment [11] is greater than 400 µg/mL; in experiment [8], greater than 400 µg/mL; against Vaccinia virus, 48 µg/mL (≈ 144 µM); against Coxsackievirus B4 [12], greater than 400 µg/mL; in experiment [13], greater than 400 µg/mL; in the experiment on Punta Toro virus, greater than 400 µg/mL. The MIC50 in [14] was greater than 400 µg/mL. In addition, the MCC with HeLa, in the experiment with Vero [10] and in the experiment on HEL was greater than 400 µg/mL throughout.
